Results reported in ChEMBL document CHEMBL1153726, “Synthesis and anticancer activity of sclerophytin-inspired hydroisobenzofurans” (Bioorg Med Chem Lett, 2009).

Assays:
Type in all cases: functional
SK-OV-3 [1] = assay: Growth inhibition of human SKOV3 cells at 10 uM after 96 hrs by MTT assay; design: scale not given: the % may be the effect or the level left
NCI-H460 = assay: Growth inhibition of human NCI-H460 cells at 100 nM after 96 hrs by MTT assay; design: scale not given: the % may be the effect or the level left
BT-549 = assay: Growth inhibition of human BT549 cells at 10 nM after 96 hrs by MTT assay; design: scale not given: the % may be the effect or the level left
T47D = assay: Growth inhibition of human T47D cells at 1 uM after 96 hrs by MTT assay; design: scale not given: the % may be the effect or the level left
OVCAR-3 = assay: Growth inhibition of human OVCAR-3 cells at 1 uM after 96 hrs by MTT assay; design: scale not given: the % may be the effect or the level left
KM12 [2] = assay: Growth inhibition of human KM12 cells at 1 uM after 96 hrs by MTT assay; design: scale not given: the % may be the effect or the level left
MDA-MB-468 [3] = assay: Growth inhibition of human MDA-MB-468 cells at 100 nM after 96 hrs by MTT assay; design: scale not given: the % may be the effect or the level left
KM12 [4] = assay: Growth inhibition of human KM12 cells after 96 hrs by MTT assay; conditions: KM12, 96 h
Method in brief: (§1)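 Run in the NCI 60 human tumour cell line panel as a five-dose assay. GI50 and LC50 were reported for each cell line.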

RXF 393 = assay: Growth inhibition of human RXF393 cells after 96 hrs by MTT assay; conditions: RXF 393, 96 h
Method in brief: (§2)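 Tested in the NCI 60-cell-line panel in five-dose format; GI50 and LC50 values reported for each cell line.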

NCI-H522 [5] = assay: Growth inhibition of human NCI-H522 cells after 96 hrs by MTT assay; conditions: NCI-H522, 96 h; method in brief: as §1
MDA-MB-435 = assay: Growth inhibition of human MDA-MB-435 cells at 10 uM after 96 hrs by MTT assay; design: scale not given: the % may be the effect or the level left
SN12C = assay: Growth inhibition of human SN12C cells at 10 nM after 96 hrs by MTT assay; design: scale not given: the % may be the effect or the level left
SF-539 = assay: Growth inhibition of human SF539 cells at 10 nM after 96 hrs by MTT assay; design: scale not given: the % may be the effect or the level left
OVCAR-8 = assay: Growth inhibition of human OVCAR8 cells at 10 nM after 96 hrs by MTT assay; design: scale not given: the % may be the effect or the level left
NCI-H522 [6] = assay: Growth inhibition of human NCI-H522 cells at 100 nM after 96 hrs by MTT assay; design: scale not given: the % may be the effect or the level left
SF-268 [7] = assay: Growth inhibition of human SF268 cells after 96 hrs by MTT assay; conditions: SF-268, 96 h; method in brief: as §2
A549 = assay: Growth inhibition of human A549 cells at 10 nM after 96 hrs by MTT assay; design: scale not given: the % may be the effect or the level left
KM12 [8] = assay: Growth inhibition of human KM12 cells at 10 nM after 96 hrs by MTT assay; design: scale not given: the % may be the effect or the level left
HT-29 = assay: Growth inhibition of human HT-29 cells at 10 uM after 96 hrs by MTT assay; design: scale not given: the % may be the effect or the level left
PC-3 [9] = assay: Growth inhibition of human PC3 cells at 10 uM after 96 hrs by MTT assay; design: scale not given: the % may be the effect or the level left
DU-145 = assay: Growth inhibition of human DU145 cells at 10 uM after 96 hrs by MTT assay; design: scale not given: the % may be the effect or the level left
M14 = assay: Growth inhibition of human M14 cells at 10 uM after 96 hrs by MTT assay; design: scale not given: the % may be the effect or the level left
MDA-MB-231 = assay: Growth inhibition of human MDA-MB-231 cells at 1 nM after 96 hrs by MTT assay; design: scale not given: the % may be the effect or the level left
HCT-116 = assay: Growth inhibition of human HCT116 cells at 1 nM after 96 hrs by MTT assay; design: scale not given: the % may be the effect or the level left
TK-10 = assay: Growth inhibition of human TK10 cells at 1 uM after 96 hrs by MTT assay; design: scale not given: the % may be the effect or the level left
SNB-75 [10] = assay: Growth inhibition of human SNB75 cells at 1 uM after 96 hrs by MTT assay; design: scale not given: the % may be the effect or the level left
SK-OV-3 [11] = assay: Growth inhibition of human SKOV3 cells after 96 hrs by MTT assay; conditions: SK-OV-3, 96 h; method in brief: as §2
UACC-257 = assay: Growth inhibition of human UACC257 cells at 100 nM after 96 hrs by MTT assay; design: scale not given: the % may be the effect or the level left
MDA-MB-468 [12] = assay: Growth inhibition of human MDA-MB-468 cells at 10 nM after 96 hrs by MTT assay; design: scale not given: the % may be the effect or the level left
U-251 = assay: Growth inhibition of human U251 cells at 100 nM after 96 hrs by MTT assay; design: scale not given: the % may be the effect or the level left
CAKI-1 [13] = assay: Growth inhibition of human Caki1 cells at 1 uM after 96 hrs by MTT assay; design: scale not given: the % may be the effect or the level left
SNB-75 [14] = assay: Growth inhibition of human SNB75 cells at 100 nM after 96 hrs by MTT assay; design: scale not given: the % may be the effect or the level left
NCI/ADR-RES = assay: Growth inhibition of human NCI/ADR-RES cells at 100 nM after 96 hrs by MTT assay; design: scale not given: the % may be the effect or the level left
MOLT-4 = assay: Growth inhibition of human MOLT4 cells at 10 uM after 96 hrs by MTT assay; design: scale not given: the % may be the effect or the level left
HCC 2998 = assay: Growth inhibition of human HCC2998 cells at 10 uM after 96 hrs by MTT assay; design: scale not given: the % may be the effect or the level left
OVCAR-5 = assay: Growth inhibition of human OVCAR5 cells at 100 nM after 96 hrs by MTT assay; design: scale not given: the % may be the effect or the level left
HCT-15 = assay: Growth inhibition of human HCT15 cells at 1 uM after 96 hrs by MTT assay; design: scale not given: the % may be the effect or the level left
HOP-62 = assay: Growth inhibition of human HOP62 cells at 10 nM after 96 hrs by MTT assay; design: scale not given: the % may be the effect or the level left
PC-3 [15] = assay: Growth inhibition of human PC3 cells at 10 nM after 96 hrs by MTT assay; design: scale not given: the % may be the effect or the level left
SF-268 [16] = assay: Growth inhibition of human SF268 cells at 100 nM after 96 hrs by MTT assay; design: scale not given: the % may be the effect or the level left
K562 = assay: Growth inhibition of human K562 cells at 100 nM after 96 hrs by MTT assay; design: scale not given: the % may be the effect or the level left
786-0 = assay: Growth inhibition of human 786-0 cells at 100 nM after 96 hrs by MTT assay; design: scale not given: the % may be the effect or the level left
UO-31 = assay: Growth inhibition of human UO31 cells at 10 nM after 96 hrs by MTT assay; design: scale not given: the % may be the effect or the level left
CAKI-1 [17] = assay: Growth inhibition of human Caki1 cells at 100 nM after 96 hrs by MTT assay; design: scale not given: the % may be the effect or the level left
[18] = read-out: Log10GI50 (converted)
[19] = read-out: Log10LC50 (converted)
[20] = read-out: LC50 (the source's name)

Work on `C=C(C)[C@H]1CC=C(C)C2=CO[C@@H](c3ccccc3F)[C@@H]21` yielded an Activity (SK-OV-3 [1]) of 93.49%, an Activity (NCI-H460) of 82% and an Activity (BT-549) of 84%. The Activity (T47D) was 2%, the Activity (OVCAR-3) was 12% and the Activity (KM12 [2]) was 24%. For the same compound, the Activity (MDA-MB-468 [3]) was 57%, the GI50 (KM12 [4]; read-out: GI50) was 4.02 µM and the LC50 (KM12 [4]; read-out: LC50) was 40.4 µM. The GI50 (KM12 [4]; [18]) was 3.98 µM, the LC50 (KM12 [4]; [19]) was 40.7 µM and the TGI (KM12 [4]; read-out: Log10TGI (converted)) was 15.8 µM. For the same compound, the TGI (KM12 [4]; read-out: TGI) was 15.7 µM, the GI50 (RXF 393; read-out: GI50) was 7 µM and the CC50 (RXF 393; [20]) was 64.7 µM. For the same compound, the GI50 (RXF 393; [18]) was 6.92 µM, the CC50 (RXF 393; [19]) was 64.6 µM and the TGI (RXF 393; read-out: Log10TGI (converted)) was 24 µM. The TGI (RXF 393; read-out: TGI) was 23.9 µM, the GI50 (NCI-H522 [5]; read-out: GI50) was 3.13 µM and the CC50 (NCI-H522 [5]; [20]) was 45.5 µM. The GI50 (NCI-H522 [5]; [18]) was 3.16 µM, the CC50 (NCI-H522 [5]; [19]) was 45.7 µM and the TGI (NCI-H522 [5]; read-out: Log10TGI (converted)) was 17.4 µM. For the same compound, the TGI (NCI-H522 [5]; read-out: TGI) was 17.4 µM, the Activity (MDA-MB-435) was 109.16% and the Activity (SN12C) was 87%. The Activity (SF-539) was 90%, the Activity (OVCAR-8) was 97% and the Activity (NCI-H522 [6]) was 71%. The GI50 (SF-268 [7]; read-out: GI50) was 6.95 µM, the CC50 (SF-268 [7]; [20]) was 62.9 µM and the GI50 (SF-268 [7]; [18]) was 6.92 µM. For the same compound, the CC50 (SF-268 [7]; [19]) was 63.1 µM, the TGI (SF-268 [7]; read-out: Log10TGI (converted)) was 23.4 µM and the TGI (SF-268 [7]; read-out: TGI) was 23.4 µM. It also gave an Activity (A549) of 89%, an Activity (KM12 [8]) of 93% and an Activity (HT-29) of 89.53%. For the same compound, the Activity (PC-3 [9]) was 22.47%, the Activity (DU-145) was 105.62% and the Activity (M14) was 102.54%. For the same compound, the Activity (MDA-MB-231) was 101%, the Activity (HCT-116) was 102% and the Activity (TK-10) was 48%. For the same compound, the Activity (SNB-75 [10]) was 35%, the GI50 (SK-OV-3 [11]; read-out: GI50) was 12.3 µM and the CC50 (SK-OV-3 [11]; [20]) was greater than 100 µM. It also gave a GI50 (SK-OV-3 [11]; [18]) of 12.3 µM, a CC50 (SK-OV-3 [11]; [19]) greater than 100 µM and a TGI (SK-OV-3 [11]; read-out: Log10TGI (converted)) of 38.9 µM. It also gave a TGI (SK-OV-3 [11]; read-out: TGI) of 39.3 µM, an Activity (UACC-257) of 81% and an Activity (MDA-MB-468 [12]) of 79%. The Activity (U-251) was 80%, the Activity (CAKI-1 [13]) was 37% and the Activity (SNB-75 [14]) was 84%. It also gave an Activity (NCI/ADR-RES) of 82%, an Activity (MOLT-4) of 74.3% and an Activity (HCC 2998) of 115.46%. For the same compound, the Activity (OVCAR-5) was 100%, the Activity (HCT-15) was 31% and the Activity (HOP-62) was 97%. For the same compound, the Activity (PC-3 [15]) was 89%, the Activity (SF-268 [16]) was 87% and the Activity (K562) was 68%. For the same compound, the Activity (786-0) was 89%, the Activity (UO-31) was 83% and the Activity (CAKI-1 [17]) was 87%.
